How the values were obtained:
[1] = target: Acetylcholinesterase (Homo sapiens, UniProt P22303); experiment: Inhibition constant against human Acetylcholinesterase (hAcChE) using acetylthiocholine (AcTCh) as substrate
[2] = target: T1, Cocaine esterase (Homo sapiens, UniProt O00748); experiment: Inhibition constant against human intestinal carboxylesterase 2 (hiCE) using nitrophenyl acetate (o-NPA) as substrate
T1 sequence (O00748 whole entry): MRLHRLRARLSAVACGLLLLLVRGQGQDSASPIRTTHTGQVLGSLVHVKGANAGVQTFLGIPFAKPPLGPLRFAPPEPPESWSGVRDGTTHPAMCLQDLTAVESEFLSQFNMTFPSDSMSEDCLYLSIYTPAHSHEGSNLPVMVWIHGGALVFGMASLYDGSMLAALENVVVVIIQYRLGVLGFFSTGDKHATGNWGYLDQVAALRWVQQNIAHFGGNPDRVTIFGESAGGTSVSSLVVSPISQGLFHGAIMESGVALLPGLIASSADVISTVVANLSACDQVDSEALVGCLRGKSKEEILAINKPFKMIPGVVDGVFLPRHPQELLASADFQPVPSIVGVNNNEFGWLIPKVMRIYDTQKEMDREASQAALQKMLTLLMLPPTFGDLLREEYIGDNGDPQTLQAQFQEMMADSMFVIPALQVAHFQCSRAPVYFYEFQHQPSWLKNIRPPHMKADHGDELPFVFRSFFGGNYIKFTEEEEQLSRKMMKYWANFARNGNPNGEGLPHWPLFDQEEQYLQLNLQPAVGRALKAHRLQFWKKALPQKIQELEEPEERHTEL

[3] = target: Cholinesterase (Homo sapiens, UniProt P06276); experiment: Inhibition constant against human Butyrylcholinesterase (hBuChE) using butyrylthiocholine (BuTCh) as substrate
Cholinesterase, sequence (P06276 whole entry): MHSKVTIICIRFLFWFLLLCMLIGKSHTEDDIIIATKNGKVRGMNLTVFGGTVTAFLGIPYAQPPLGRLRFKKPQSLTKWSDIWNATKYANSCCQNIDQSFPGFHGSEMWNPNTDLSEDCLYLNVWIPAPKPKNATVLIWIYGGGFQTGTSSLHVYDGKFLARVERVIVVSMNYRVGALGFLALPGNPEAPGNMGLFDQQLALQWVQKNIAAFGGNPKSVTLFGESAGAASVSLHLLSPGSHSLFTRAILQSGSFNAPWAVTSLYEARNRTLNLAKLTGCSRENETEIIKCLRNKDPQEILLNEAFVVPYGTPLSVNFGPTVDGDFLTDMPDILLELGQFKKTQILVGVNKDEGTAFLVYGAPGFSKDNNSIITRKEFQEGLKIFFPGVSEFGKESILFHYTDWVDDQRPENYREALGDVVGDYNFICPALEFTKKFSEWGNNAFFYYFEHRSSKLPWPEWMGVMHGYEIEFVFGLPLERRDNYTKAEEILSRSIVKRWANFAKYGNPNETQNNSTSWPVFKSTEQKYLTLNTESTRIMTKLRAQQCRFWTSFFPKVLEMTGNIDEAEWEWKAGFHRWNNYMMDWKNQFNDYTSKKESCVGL

[4] = target: T2, Liver carboxylesterase 1 (Homo sapiens, UniProt P23141); experiment: Inhibition constant against human liver carboxylesterase 1 (hCE1) using nitrophenyl acetate (o-NPA) as substrate
T2 sequence (P23141 whole entry): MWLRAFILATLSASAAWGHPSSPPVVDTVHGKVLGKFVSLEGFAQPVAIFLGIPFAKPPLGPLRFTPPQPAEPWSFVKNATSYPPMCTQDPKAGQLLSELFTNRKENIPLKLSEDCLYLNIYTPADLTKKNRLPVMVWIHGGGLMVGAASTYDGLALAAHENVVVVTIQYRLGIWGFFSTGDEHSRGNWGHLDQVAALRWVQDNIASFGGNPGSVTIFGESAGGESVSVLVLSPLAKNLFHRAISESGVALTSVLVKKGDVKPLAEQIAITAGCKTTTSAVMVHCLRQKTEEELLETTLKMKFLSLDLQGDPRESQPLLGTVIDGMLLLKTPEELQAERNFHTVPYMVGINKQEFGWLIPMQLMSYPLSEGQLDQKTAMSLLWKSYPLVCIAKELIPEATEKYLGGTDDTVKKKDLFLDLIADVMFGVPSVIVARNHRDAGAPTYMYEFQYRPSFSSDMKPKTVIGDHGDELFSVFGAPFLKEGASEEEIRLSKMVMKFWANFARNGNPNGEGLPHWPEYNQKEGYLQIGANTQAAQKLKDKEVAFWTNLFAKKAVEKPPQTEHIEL

[5] = target: T3, Liver carboxylesterase 1 (Oryctolagus cuniculus, UniProt P12337); experiment: Inhibition constant against rabbit liver carboxylesterase (rCE) using nitrophenyl acetate (o-NPA) as substrate
T3 sequence (P12337 whole entry): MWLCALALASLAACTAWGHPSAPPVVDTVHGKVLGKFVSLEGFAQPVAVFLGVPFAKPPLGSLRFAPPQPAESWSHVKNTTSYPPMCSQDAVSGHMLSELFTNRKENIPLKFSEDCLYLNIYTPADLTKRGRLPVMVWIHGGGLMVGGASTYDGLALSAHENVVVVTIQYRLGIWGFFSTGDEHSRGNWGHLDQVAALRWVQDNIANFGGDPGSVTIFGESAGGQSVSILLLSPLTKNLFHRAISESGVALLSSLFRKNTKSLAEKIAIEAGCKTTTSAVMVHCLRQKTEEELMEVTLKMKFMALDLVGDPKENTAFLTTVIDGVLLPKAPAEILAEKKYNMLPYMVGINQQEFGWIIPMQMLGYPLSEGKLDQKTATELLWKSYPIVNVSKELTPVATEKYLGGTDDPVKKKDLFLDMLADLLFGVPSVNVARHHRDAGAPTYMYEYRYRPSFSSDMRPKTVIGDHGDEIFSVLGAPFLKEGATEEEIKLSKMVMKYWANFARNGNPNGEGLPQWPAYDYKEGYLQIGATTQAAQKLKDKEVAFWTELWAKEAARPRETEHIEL
How it was run: (§1)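 Pure rCE prepared per earlier work. Spectrophotometric multiwell assay with 3mM o-NPA. Inhibitor and substrate were dispensed first, then enzyme was added. A420 was read every 15 s for 5 min and compared with no-inhibitor wells. Inhibitor range started at 1 pM. Duplicates, with 50 µM BNPP and DMSO/no-enzyme controls. Ki came from a partially competitive inhibition equation fit.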

[6] = target: T2, Liver carboxylesterase 1; experiment: Inhibition constant against human liver carboxylesterase 1 using o-NPA (nitrophenyl acetate)
How it was run: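 Purified hCE1 was assayed in multiwell plates with 3 mM o-nitrophenyl acetate, with enzyme added last. Absorbance change at 420 nm was read every 15 s for 5 min and compared with no-inhibitor wells. Inhibitor concentrations started at 1 pM, and assays were run in duplicate with 50 µM BNPP and DMSO/no-enzyme controls. Ki came from fitting to a partially competitive inhibition equation.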

[7] = target: T3, Liver carboxylesterase 1; experiment: Inhibition constant against rabbit liver carboxylesterase using CPT-11
How it was run: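 Purified rabbit CE was used with CPT-11 as the substrate. CPT-11 and SN-38 were quantified by HPLC with fluorescence detection.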

[8] = target: T2, Liver carboxylesterase 1; experiment: Inhibition constant against human liver carboxylesterase 1 using 4-MUA (4-methylumbelliferone acetate)
How it was run: (§2)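 Pure enzyme (hCE1 or rabbit CE) was incubated with 0.75 mM 4-methylumbelliferone acetate in 50 mM Hepes, pH 7.4. Inhibitor dilution series were run, and Ki was obtained by fitting fractional inhibition to a partially competitive inhibition equation.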

[9] = target: T3, Liver carboxylesterase 1; experiment: Inhibition constant against rabbit liver carboxylesterase using 4-MUA (4-methylumbelliferone acetate)
How it was run: as §2, with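 “7.4. 4-Methylumbelliferone release was read fluorimetrically (excitation 365 nm, emission 460 nm) over 1 min, where the rate was linear.” for “7.4.”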

[10] = target: T3, Liver carboxylesterase 1; experiment: Inhibition constant against rabbit liver carboxylesterase using o-NPA (nitrophenyl acetate); how it was run: as §1

Acetylcholinesterase, sequence (P22303 whole entry): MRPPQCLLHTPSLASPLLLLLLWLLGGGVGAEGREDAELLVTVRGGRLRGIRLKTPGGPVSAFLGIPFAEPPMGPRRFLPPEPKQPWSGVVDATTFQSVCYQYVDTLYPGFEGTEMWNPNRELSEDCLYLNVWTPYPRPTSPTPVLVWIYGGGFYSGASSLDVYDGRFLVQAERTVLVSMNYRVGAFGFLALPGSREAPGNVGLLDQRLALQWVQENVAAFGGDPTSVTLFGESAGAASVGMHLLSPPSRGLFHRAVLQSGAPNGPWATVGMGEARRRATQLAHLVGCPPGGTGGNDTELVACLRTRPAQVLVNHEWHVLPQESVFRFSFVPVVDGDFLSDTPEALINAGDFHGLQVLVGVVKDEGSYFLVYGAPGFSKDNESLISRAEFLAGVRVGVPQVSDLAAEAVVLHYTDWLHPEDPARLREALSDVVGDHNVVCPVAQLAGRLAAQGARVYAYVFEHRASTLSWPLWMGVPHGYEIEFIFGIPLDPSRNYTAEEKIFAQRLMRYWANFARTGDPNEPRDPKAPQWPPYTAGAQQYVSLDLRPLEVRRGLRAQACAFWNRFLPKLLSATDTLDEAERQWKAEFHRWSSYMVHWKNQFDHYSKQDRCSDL

Row | SMILES | Ki [1] [µM] | Ki [2] [µM] | Ki [3] [µM] | Ki [4] [µM] | Ki [5] [µM] | Ki [6] [µM] | Ki [7] [µM] | Ki [8] [nM] | Ki [9] [µM] | Ki [10] [µM]
1 | O=C1CCCCC1=O | > 100 | > 100 | > 100 | > 100 | > 100 | – | – | – | – | –
2 | [O-][S+](Cc1ccccc1)Cc1ccccc1 | > 100 | > 100 | > 100 | > 100 | > 100 | – | – | – | – | –
3 | CC1CCCC(=O)C1=O (stereo not drawn) | > 100 | > 100 | > 100 | > 100 | > 100 | – | – | – | – | –
4 | CC(=O)CC(C)=O | > 100 | > 100 | > 100 | > 100 | > 100 | – | – | – | – | –
5 | CN(C)c1ccc(C(=O)C(=O)c2ccc(N(C)C)cc2)cc1 | – | – | – | – | 2.15 | – | – | – | – | –
6 | CC1C(=O)CCCC1=O | > 100 | > 100 | > 100 | > 100 | > 100 | – | – | – | – | –
7 | CC1CC(C)(C)CC(=O)C1=O (stereo not drawn) | > 100 | > 100 | > 100 | > 100 | > 100 | – | – | – | – | –
8 | Cc1ccc(C(=O)C(=O)c2ccccc2)cc1[N+](=O)[O-] | – | – | – | – | 0.0119 | 0.295 | 0.0241 | 7.5 | 0.004 | –
9 | O=C(C(=O)c1ccc(Cl)cc1)c1ccc(Cl)cc1 | – | – | – | 0.182 | 0.0095 | 0.182 | 0.043 | 1.6 | 0.0013 | 0.0095
10 | O=C(C(=O)c1ccc(Cl)cc1)c1ccccc1 | – | – | – | – | 0.0239 | 0.0474 | 0.0525 | 5.4 | 0.0017 | –
11 | CC(=O)C(=O)c1ccccc1 | > 100 | – | > 100 | 5.27 | 4.93 | – | – | – | – | –
12 | CN(C)c1ccc(C(O)C(=O)c2ccccc2)cc1 (stereo not drawn) | > 100 | > 100 | > 100 | > 100 | > 100 | – | – | – | – | –
13 | O=C(O)c1ccc(C(=O)c2ccccc2)cc1 | > 100 | > 100 | > 100 | > 100 | > 100 | – | – | – | – | –
14 | CC1NC(=O)C(=O)OC1C (stereo not drawn) | > 100 | > 100 | > 100 | > 100 | > 100 | – | – | – | – | –
15 | Cc1ccc(C(=O)C(=O)c2ccccc2)cc1C | – | – | – | – | 0.108 | 0.0991 | 0.24 | 18.8 | 0.0044 | –
16 | O=C(C(=O)c1ccc(Br)cc1)c1ccc(Br)cc1 | – | – | – | – | 0.0041 | – | 0.025 | 0.029 | 0.00017 | –
17 | O=C(C(=O)c1ccc(C(=O)C(=O)c2ccccc2)cc1)c1ccccc1 | – | – | – | – | 0.0061 | – | 0.0141 | – | 0.0021 | –
18 | CC1C(=O)CCC1=O | > 100 | > 100 | > 100 | > 100 | > 100 | – | – | – | – | –
19 | CC(=O)CCC(=O)c1ccccc1 | > 100 | > 100 | > 100 | > 100 | > 100 | – | – | – | – | –

Row | SMILES | Ki [1] [µM] | Ki [2] [µM] | Ki [3] [µM] | Ki [4] [µM] | Ki [5] [µM] | Ki [6] [µM] | Ki [7] [µM] | Ki [8] [nM] | Ki [9] [µM] | Ki [10] [µM]
20 | O=C1CCCC(=O)C1 | > 100 | > 100 | > 100 | > 100 | > 100 | – | – | – | – | –
21 | CCCCC(=O)C(C)=O | > 100 | > 100 | > 100 | 16.9 | > 100 | – | – | – | – | –
22 | O=C1C(=O)C(Cl)=C(Cl)C(Cl)=C1Cl | 1.67 | 0.875 | 3.2 | 5.44 | 1.03 | – | – | – | – | –
23 | COC(OC)(C(=O)c1ccccc1)c1ccccc1 | > 100 | > 100 | > 100 | 15.3 | > 100 | – | – | – | – | –
24 | O=S(=O)(Cc1ccccc1)Cc1ccccc1 | > 100 | > 100 | > 100 | > 100 | > 100 | – | – | – | – | –
25 | CC(C)(C)C1=CC(=O)C(=O)C(C(C)(C)C)=C1 | > 100 | 1.35 | > 100 | 0.0886 | 0.736 | – | – | – | – | –
26 | OC(c1ccccc1)C(O)c1ccccc1 (stereo not drawn) | > 100 | > 100 | > 100 | > 100 | > 100 | – | – | – | – | –
27 | COc1ccc(C(=O)C(O)c2ccc(OC)cc2)cc1 (stereo not drawn) | > 100 | > 100 | > 100 | > 100 | 13.9 | – | – | – | – | –
28 | CC1CCC(=O)C1=O (stereo not drawn) | > 100 | > 100 | > 100 | > 100 | 15.7 | – | – | – | – | –
29 | Oc1nc2cc(Cl)c(Cl)cc2nc1O [2,3-DIHYDROXY-6,7-DICHLOROQUINOXALINE] | > 100 | > 100 | > 100 | > 100 | > 100 | – | – | – | – | –
30 | CCC(=O)C(C)=O [2,3-PENTANEDIONE] | > 100 | > 100 | > 100 | > 100 | > 100 | – | – | – | – | –
31 | O=C(c1ccccc1)C(O)c1ccccc1 (stereo not drawn) [BENZOIN] | – | – | – | – | > 100 | – | – | – | – | –
32 | O=C(c1ccccc1)c1ccccc1 [BENZOPHENONE] | – | > 100 | > 100 | > 100 | > 100 | – | – | – | – | –
33 | O=C1C=CC(=O)C=C1 [BENZOQUINONE] | 0.955 | > 100 | 2.05 | > 100 | > 100 | – | – | – | – | –
34 | O=S(=O)(Cc1ccccc1)c1ccccc1 [BENZYLSULFONYLBENZENE] | > 100 | > 100 | > 100 | > 100 | > 100 | – | – | – | – | –
35 | CC(=O)C(C)=O [BUTANEDIONE] | > 100 | > 100 | > 100 | > 100 | > 100 | – | – | – | – | –
36 | O=C1C(Cl)=C(Cl)C(=O)C(Cl)=C1Cl [CHLORANIL] | 0.163 | – | 0.268 | 0.0839 | 0.0548 | – | – | – | – | –
37 | O=C(CC(=O)c1ccccc1)c1ccccc1 [DIBENZOYLMETHANE] | > 100 | > 100 | > 100 | 26 | 3.95 | – | – | – | – | –

Reference: ChEMBL document CHEMBL1143603, “Identification and characterization of novel benzil (diphenylethane-1,2-dione) analogues as inhibitors of mammalian carboxylesterases” (J Med Chem, 2005)
